STEP inh – inhibitors of human striatal-enriched phosphatase STEP | inhibition, % at 20 µM | AID 588621 | 0.25% of 360,000 active | P54829 | recombinant STEP, OMFP fluorogenic substrate, fluorescence;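 active = inhibition at 20 µM, scaled per plate between control wells, above about 37%, limit read from the data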;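 note: 0% = DMSO with enzyme and substrate and 100% = substrate only without enzyme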
Target sequence (P54829 whole entry, looked up): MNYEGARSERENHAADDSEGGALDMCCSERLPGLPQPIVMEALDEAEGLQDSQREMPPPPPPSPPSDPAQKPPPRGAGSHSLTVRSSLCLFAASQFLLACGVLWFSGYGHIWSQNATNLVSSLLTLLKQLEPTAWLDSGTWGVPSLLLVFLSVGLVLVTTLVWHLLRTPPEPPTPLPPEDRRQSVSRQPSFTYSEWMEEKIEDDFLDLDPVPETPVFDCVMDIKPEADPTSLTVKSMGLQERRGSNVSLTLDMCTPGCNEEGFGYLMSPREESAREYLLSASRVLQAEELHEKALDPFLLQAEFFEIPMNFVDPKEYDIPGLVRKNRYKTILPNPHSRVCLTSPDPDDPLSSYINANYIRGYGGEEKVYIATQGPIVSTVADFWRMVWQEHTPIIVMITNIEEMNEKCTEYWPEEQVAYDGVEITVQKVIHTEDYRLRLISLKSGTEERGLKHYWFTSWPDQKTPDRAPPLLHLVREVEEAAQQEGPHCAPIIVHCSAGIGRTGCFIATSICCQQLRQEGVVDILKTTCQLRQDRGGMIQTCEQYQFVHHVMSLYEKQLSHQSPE
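Assay system: isolated STEP enzyme / Timing: 20 min at room temperature, dark / Doses: 20 µM, 1% DMSO / Technique: fluorescence intensity, excitation 480 nm, emission 540 nm / Reagent: fluorogenic phosphatase substrate OMFP at 25 µM final / Measure: percent inhibition scaled to no-enzyme and uninhibited-enzyme controls, plate-pattern corrected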
PP5 primary – inhibitors of human protein phosphatase 5 (PP5). inhibition, % at 6.7 µM. 0.18% of 320,000 active. purified PP5c, OMFP substrate fluorescence;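 active = inhibition above the campaign's mean inhibition across all tested compounds plus 3 SD, cut at about 9.5% in these data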;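 note: 0% = DMSO only and 100% = 100 µM cantharidin control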
LMPTP inh – blocks human LMPTP phosphatase | P24666 | inhibition, % at 20 µM | 0.22% of 360,000 active | recombinant LMPTP-A, OMFP fluorogenic substrate, fluorescence intensity | AID 651560;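 active = compounds that cut the enzyme signal by at least half of the control window in the single-dose screen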;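 note: plate controls were DMSO wells with enzyme plus substrate for no effect and substrate without enzyme for full effect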
Target sequence (P24666 whole entry, looked up): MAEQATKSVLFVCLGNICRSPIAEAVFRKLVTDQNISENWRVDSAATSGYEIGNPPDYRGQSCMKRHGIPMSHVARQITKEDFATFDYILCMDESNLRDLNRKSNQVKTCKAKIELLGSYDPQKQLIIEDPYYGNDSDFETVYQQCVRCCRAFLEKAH
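Test system: LMPTP-A phosphatase enzyme; input: 0.625 nM LMPTP-A final; reagent: OMFP substrate, 400 µM final; compound dosing: 20 µM single dose, 3% DMSO; incubation: 50 min dark incubation at room temperature; measured by: endpoint fluorescence intensity from OMFP dephosphorylation; measure: % inhibition relative to no-enzyme and uninhibited control wells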
PP1 counter – counter-screen for PP5 inhibitors: inhibitors of human PP1-alpha | P62136 | purified PP1alpha, OMFP fluorescence | inhibition, % at 6.7 µM | 0.9% of 320,000 active;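 active = inhibition above the mean inhibition of all tested compounds plus 3 SD, computed separately for each screening campaign, cut at about 15% in these data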
Scp-1 inhibitor – inhibitors of human Scp-1 phosphatase; 0.88% of 340,000 active; Recombinant Scp1, phosphopeptide, malachite green phosphate absorbance; inhibition, % at 20 µM; Q9GZU7;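 active = inhibition above about 50% at 20 µM, limit read from the data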;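 note: plate controls were DMSO wells with enzyme for no effect and wells lacking enzyme for full effect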
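Test system: SCP-1 phosphatase catalytic domain, residues 76-261; measured by: colorimetric phosphate reagent with accelerator and stabiliser, absorbance at 630 nm; timing: enzyme reaction 45 min at room temperature, colour 5 min, stabilisation 30 min; also added: Phosphorylated 17-residue peptide substrate; compound dosing: one concentration, 20 µM, with 1.0% DMSO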
Scp1 confirm – confirmation of human Scp-1 phosphatase inhibitors | shares compounds with Scp-1 inhibitor | recombinant SCP-1 catalytic domain, phosphate release, malachite green absorbance | inhibition, % at 20 µM | 61% of 2,500 active | AID 540281;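 note: plate controls were DMSO with enzyme for no effect and buffer wells lacking enzyme for full effect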
MG interference – interferes with malachite green readout, flagging false Scp-1 hits; AID 540313; shares compounds with Scp-1 inhibitor; Colorimetric interference counterscreen, malachite green absorbance 630 nm; apparent inhibition (interference), % at 20 µM; 2,500 tested, under 10 active;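 note: compounds added after enzyme reaction finished so only phosphate colour detection is probed; plate controls were DMSO wells with completed Scp-1 reaction for no effect and substrate wells lacking enzyme for full effect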
Scp-1 Tm shift – binds human Scp-1, shifting its melting temperature; shares compounds with Scp-1 inhibitor; Recombinant SCP1, Sypro Orange thermal shift Tm; thermal shift relative to vanadate control, % at 40 µM; 25% of 1,500 active; AID 540329;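 active = substances whose mean melting-temperature shift, as a percentage of the reference inhibitor's shift, reaches about 5.3%, limit read from the data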;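 note: 0% = Tm of DMSO wells and 100% = Tm with sodium orthovanadate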
* hit, by the source's call; · = no result shown. Sampled rows, rich in hits. Any-hit rate of the full collection: about 1.9%.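 Rule for the calls, unless noted: active = inhibition of at least 30% at 20 µM; inactive = the rest.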

SMILES | STEP inh | PP5 primary | LMPTP inh | PP1 counter | Scp-1 inhibitor | Scp1 confirm | MG interference | Scp-1 Tm shift
CC(C)c1ccc(-c2c(C#N)c(N)nc3c2CCCCC3)cc1 | 4 | 2 | 0 | 1 | 100* | -5 | -10 | ·
Cc1cccc(C)c1NC(=O)C1(N2CCN(C(=O)c3ccco3)CC2)CCCCC1 | 0 | 1 | -1 | 0 | -6 | · | · | ·
CN(C)CCn1nnnc1SCC1=C(C(=O)O)N2C(=O)[C@@H](NC(=O)Cc3csc(N)n3)[C@H]2SC1 | -1 | 3 | 1 | 0 | 14 | · | · | ·
O=C(COC(=O)c1ccc(OC(F)(F)F)cc1)Nc1ncccn1 | -2 | · | -1 | · | 82* | 49* | -6 | -5
COc1ccc(/C=N\NC(=O)c2ccc([N+](=O)[O-])c(C)c2)cc1COc1ccccc1C(N)=O | 6 | 4 | 1 | 6 | 67* | 34* | -8 | -3
Cc1ccc2c(CC(=O)OCc3csc(C)n3)coc2c1 | 2 | 0 | -2 | 0 | 1 | · | · | ·
C#Cc1ccc([C@@H]2C=C(C(=O)O)O[C@H](OCc3ccc(CO)cc3)C2)cc1 | 2 | 3 | 0 | 0 | 57* | 68* | 0 | 2
CCc1sc(-c2ccccc2)nc1C(=O)OC | 2 | 1 | -1 | -1 | -1 | · | · | ·
Cc1cccc(NC(=O)CCSc2nncn2C)c1 | -2 | 0 | -4 | -2 | -3 | · | · | ·
Clc1ccc(Sc2oc(/C=N/n3cnnc3)cc2Br)cc1 | 0 | 2 | 0 | 12 | 98* | -15 | -15 | ·
CC1NC(=O)NC1CCCCCC(=O)Nc1ccc(F)cc1 (stereo not drawn) | -2 | -3 | 0 | -5 | 13 | -18 | -15 | ·
Cc1ccccc1NC(=O)CSc1ccsc1[N+](=O)[O-] | 18 | 3 | 50 | -1 | 72* | 62* | -15 | 14*
CC1(OC(=O)c2ccc(Cl)nc2)C(=O)C=C2C=C3CCCN3C=C2C1=O (stereo not drawn) | 10 | 1 | 4 | 4 | 65* | 16 | -12 | ·
O=S(=O)(c1ccc(NC(=S)N/N=C/c2c3ccccc3cc3ccccc23)cc1)N1CCOCC1 | 2 | 4 | 2 | 10 | -10 | · | · | ·
COc1ccccc1NC(=O)C(=N\O)/C(C)=N/O | 25 | 0 | 5 | 0 | 75* | 30* | -15 | -2
CCCC(=O)Nc1ccc2nc(SCC(=O)Nc3nccs3)sc2c1 | -3 | 0 | -3 | -4 | 102* | 1 | -4 | ·
CCOC(=O)c1cn(CC(=O)Nc2ccccc2C(=O)OCC)nn1 | -2 | 0 | -2 | -8 | -3 | · | · | ·
Cc1c(F)cccc1NC(=O)CCC(=O)O | -1 | 1 | 0 | -1 | -2 | · | · | ·
Cc1cc(NC(=O)c2cccc(S(=O)(=O)N(C)C)c2)n(-c2ccccn2)n1 | 3 | 5 | 0 | -2 | 0 | · | · | ·
C[n+]1ccccc1C1CCCC/C1=N\NC(N)=S (stereo not drawn) | 0 | -3 | -1 | -4 | 113* | 100* | 1 | -9
Cc1ccc(N2C(=O)CC(Sc3ccccc3C(=O)O)C2=O)cc1 (stereo not drawn) | -4 | -1 | -2 | -2 | -6 | · | · | ·
COc1ccc(C(C[N+](=O)[O-])c2c(C)cc3ccccn23)cc1 (stereo not drawn) | 4 | 3 | 3 | 14 | -4 | · | · | ·
COc1cc(NC(=O)c2noc3c2CCC3)c(OC)cc1Cl | 11 | 5 | 4 | -2 | 72* | 70* | -13 | 3
O=C(NCc1cccnc1)c1cccc(S(=O)(=O)N2CCOCC2)c1 | 4 | 1 | -1 | -2 | 64* | -15 | -10 | ·
COc1cccc(COC(=O)c2ccc(S(=O)(=O)N3CCC(C)CC3)cc2)c1OC | 3 | 3 | 3 | -7 | -9 | · | · | ·
SMILES | STEP inh | PP5 primary | LMPTP inh | PP1 counter | Scp-1 inhibitor | Scp1 confirm | MG interference | Scp-1 Tm shift
Cc1ccccc1/C=N/Nc1nc2ccccc2[nH]1 | 1 | 1 | 4 | 4 | -1 | · | · | ·
Cc1ccc(S(=O)(=O)/N=C2\C=C(Nc3cccc(C(=O)O)c3)C(=O)c3ccccc32)cc1 | 3 | 9 | 8 | 6 | -7 | · | · | ·
Cc1ccc(-n2c(COc3ccccc3)nnc2SCC(=O)O)cc1 | 0 | · | -2 | · | · | · | · | ·
N#C/C(=C\c1ccccc1)c1nc2ncccc2[nH]1 | 0 | 1 | -3 | 0 | -2 | · | · | ·
COc1ccc2c(=O)c(-c3nc(C)cs3)coc2c1 | 0 | 0 | 0 | 1 | -4 | · | · | ·
COc1ccccc1CNS(=O)(=O)c1ccc2[nH]cc(C(=O)O)c(=O)c2c1 | 18 | 2 | 1 | 12 | 55* | 47* | -2 | 0
COc1ccccc1N(CC(=O)Nc1ccc2c(c1)OCO2)S(=O)(=O)c1ccccc1 | -2 | -1 | -1 | 0 | 99* | 19 | -9 | ·
C=CCNC(=O)COC(=O)c1c2c(nc3ccccc13)CCC2 | 2 | 0 | 3 | 3 | 66* | 65* | -11 | 9.5*
O=C(N/N=C/c1ccc([N+](=O)[O-])cc1)c1cccs1 | 26 | 1 | 5 | -3 | 60* | 53* | -20 | 4
Cc1csc(=O)n1CCC(=O)OCC(=O)NCc1ccc(Cl)cc1Cl | 1 | 1 | 0 | 0 | -4 | · | · | ·
COc1ccc(OC)c(NC(=O)CSc2sc3c(O)cc(=O)[nH]c3c2C#N)c1 | 13 | 0 | 44 | 10 | 70* | 55* | -12 | 11*
N#CCSc1nc2ccccc2c(=O)n1CCCC(=O)NCc1ccco1 | -4 | 0 | -1 | -3 | 0 | · | · | ·
O=C(CCC(=O)Nc1ccc(Br)cc1)N/N=C/c1cc([N+](=O)[O-])ccc1O | 0 | 3 | 14 | -5 | 74* | 23 | -9 | ·
O=C(N/N=C/c1ccco1)c1cc(-c2ccccc2)nc2ccccc12 | -2 | -2 | 0 | 1 | -2 | · | · | ·
C=C(C)C(=O)Nc1cccc(C2=NOC3(C2)C[C@@H](C(N)=O)N(C(=O)/C(C)=C/C)C3)c1 (stereo partly drawn) | 8 | 2 | -2 | 11 | 99* | 68* | -8 | -7
CCc1ccccc1NS(=O)(=O)c1ccc2c(c1)NC(=O)CC(=O)N2 | 0 | 3 | 0 | 5 | 10 | · | · | ·
COc1ccc(CCN(C)C(=O)c2ccc(COc3ccccc3)o2)cc1OC | -2 | -1 | -9 | -1 | -10 | · | · | ·
Cc1sc(NC(=O)Cn2nc(C(F)(F)F)cc2C)c(C(=O)OC(C)C)c1C | 1 | 5 | 3 | -2 | 63* | -18 | -17 | ·
O=C(Nc1ccc(Cc2ccncc2)cc1)c1cccc([N+](=O)[O-])c1 | -3 | 3 | 0 | 0 | -4 | · | · | ·
COc1cc2c(cc1OC)CN(c1nc(CN3CCOCC3)nc3sc4c(c13)CCCC4)CC2 | 2 | 2 | 1 | 4 | 27 | · | · | ·
